Screening data: PubChem BioAssay, several laboratories
Rows were chosen to be rich in hits. Some 1.9% of all compounds tested hit in one or more screens of this group.
MsrA act: activators of bovine methionine sulfoxide reductase A; purified bovine MsrA, absorbance read-out; activation, % at 10.6 µM; 360,000 compounds, 0.3% hits; in the data active = activation above about 7.5%;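 also: 0% = vehicle and 100% = reference activator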
Vif imaging: HIV Vif inhibition | HEK293T cells, Vif self-association by quenched fluorescence, imaging, 24 h | inhibition, % at 7.49 µM | 340,000 compounds, 0.35% hits | AID 602346; in the data active = inhibition above about 50%, passing the limit was not always enough
N-glyco inh: N-linked glycosylation inhibition | D54 ERlucT glycosylation luciferase reporter, 24 h; percent of 100 nM tunicamycin response | reporter increase, % at 12.5 µM | 360,000 compounds, 0.23% hits | AID 588692;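 active = mean luciferase reporter signal, scaled so untreated is 0 and the glycosylation-blocking control 100, at or above a set limit in every replicate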;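 also: luciferase carries N-glycosylation sites so blocking glycosylation raises the light; 0% = median of neutral control wells and 100% = median of 100 nM tunicamycin wells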
MsrA inh: inhibitors of bovine MsrA; purified bovine MsrA, absorbance read-out; inhibition, % at 15.5 µM; 360,000 compounds, 0.75% hits; AID 651718;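 also: 0% = vehicle wells with enzyme and 100% = reference inhibitor wells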
UCH37 inh: blocks the human deubiquitinase UCH37 | Q9Y5K5 | purified proteasome/UCH37, Ub-AMC cleavage fluorescence | inhibition, % (test concentration not listed) | 330,000 compounds, 0.33% hits | AID 588478;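 active = mean inhibition over replicate wells above about 20%, limit read from the data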;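 also: 0% = compound-free wells with enzyme and 100% = wells lacking proteasome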
Target sequence (Q9Y5K5 whole entry, looked up): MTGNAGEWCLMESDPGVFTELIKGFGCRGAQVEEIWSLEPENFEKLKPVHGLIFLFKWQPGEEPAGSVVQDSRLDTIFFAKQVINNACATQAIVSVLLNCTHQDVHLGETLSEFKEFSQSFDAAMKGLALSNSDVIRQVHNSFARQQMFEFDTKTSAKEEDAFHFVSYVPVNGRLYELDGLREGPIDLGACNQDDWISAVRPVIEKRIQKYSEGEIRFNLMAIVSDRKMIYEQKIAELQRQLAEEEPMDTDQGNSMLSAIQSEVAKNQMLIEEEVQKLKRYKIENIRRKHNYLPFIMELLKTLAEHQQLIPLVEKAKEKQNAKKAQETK
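Signal – fluorescence, ex 355 nm, em 460 nm · System – Proteasome-bound UCH37 · Input – 0.15 nM proteasome as dispensed · Timing – 30 min preincubation with enzyme, 25 min cleavage at room temperature · Read-out basis – percent inhibition of cleavage signal versus uninhibited and no-proteasome wells · Medium – Tris-HCl pH 7.4 with ATP-MgCl2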
aDG glyco act: alpha-DG glycosylation activation; 360,000 compounds, 0.22% hits; Pro5-aDG cells, alpha-DG glycosylation AlphaScreen (IIH6); 0% Pro5, 100% B10-LARGE cell signal; activation, % at 10 µM; AID 624168;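 active = activation of at least 8% versus controls, or a plate z-score of at least 8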;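 also: Pro5 are CHO cells carrying HIG-tagged alpha-DG that lacks glycosylation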
MsrA conf: bovine MsrA inhibition, confirmed; shares compounds with MsrA inh; purified bovine MsrA, absorbance read-out; inhibition, % at 15.5 µM; 2,300 compounds, 41% hits; AID 651822;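 also: coupled to thioredoxin reductase with NADPH and selenocystamine and DMSO as substrate; 0% = vehicle only and 100% = full effect of reference inhibitor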
* marks the source's active call; other numbers are inactive results. Rule as the data show it, unless noted: active = inhibition above about 4.5%; inactive = the rest.

Results for O=C(NN=Cc1cn(-c2cccs2)nc1-c1ccccc1)c1ccc(O)cc1 ?
UCH37 inh: -4

How did COc1ccc(CCCC(=O)NN=Cc2cccs2)cc1 do in these assays?
UCH37 inh: 8

Results for COc1cc(/C=N/Nc2nc3c(c(=O)n(C)c(=O)n3C)n2Cc2ccccc2)ccc1OC(=O)c1ccco1 ?
MsrA act: -9; Vif imaging: -13; N-glyco inh: inconclusive; MsrA inh: 5.4*; aDG glyco act: -1; MsrA conf: 4

Results for NC(Cn1nnc(-c2ccccc2)n1)=NO ?
UCH37 inh: 3

How did Cc1cc2c(C)nc(NN=Cc3ccc(F)cc3)nc2o1 do in these assays?
UCH37 inh: -12

Results for c1ccc(-c2nnsc2Sc2ccccn2)cc1 ?
MsrA act: 3; Vif imaging: 1; N-glyco inh: -3; MsrA inh: 5.8*; UCH37 inh: 7; aDG glyco act: 0; MsrA conf: 4

What do the screens show for `CC1=N/C(=C\c2ccc3c(c2)OCO3)C(=O)N1c1ccc(C(=O)O)cc1`?
MsrA act: -1; Vif imaging: 5; N-glyco inh: 1; MsrA inh: 5.6*; UCH37 inh: 12; aDG glyco act: 0; MsrA conf: 2

Results for Oc1ccccc1C=NNc1ccnc(SCc2ccccc2)n1 ?
UCH37 inh: 11

Results for CC(C)(C)NC(=O)CON=C1c2ccccc2-c2ccccc21 ?
MsrA act: -2; Vif imaging: -12; N-glyco inh: -8; MsrA inh: 0; UCH37 inh: -3; aDG glyco act: 0

How did CCN(CC)c1ccc(C=NOCC(=O)N2CCCc3ccccc32)cc1 do in these assays?
UCH37 inh: -1

Results for COC(=O)c1ccc(OCC(=O)c2ccc(O)cc2O)cc1 ?
MsrA act: -4; Vif imaging: -7; N-glyco inh: 1; MsrA inh: 5.0*; UCH37 inh: 8; aDG glyco act: -1; MsrA conf: 3

What do the screens show for `CCNCc1ccccc1OCc1ccccc1`?
MsrA act: -2; Vif imaging: 3; N-glyco inh: 1; MsrA inh: -1; UCH37 inh: 2; aDG glyco act: 0

What do the screens show for `CC(=O)C(=NNc1ccccc1)Sc1nncn1C`?
UCH37 inh: 8

Results for CCN(CC)c1ccc(C=NO)cc1 ?
UCH37 inh: 2

What do the screens show for `CC1(C)CC(N2CCN(Cc3ccccc3)CC2)=CC(=[N+]2CCCCC2)C1`?
MsrA act: -12; Vif imaging: -2; N-glyco inh: 1; MsrA inh: 4; UCH37 inh: 12; aDG glyco act: 0

How did Cc1ccc(C=Nn2nnnc2N)cc1 do in these assays?
UCH37 inh: 6

What do the screens show for `Nc1nnc(SCC(=O)Nc2ccc(Cl)c(C(=O)O)c2)s1`?
MsrA act: -6; Vif imaging: 4; N-glyco inh: 2; MsrA inh: 1; UCH37 inh: 1; aDG glyco act: 0

How did COc1cc(/C=N/NC(=S)NCCN2CCOCC2)ccc1O do in these assays?
MsrA act: -5; Vif imaging: 9; N-glyco inh: 3; MsrA inh: 7.4*; aDG glyco act: 0; MsrA conf: 5.2*

Results for COc1ccc(C(=O)N/N=C/c2sc(=O)n(Cc3cccc(C(=O)O)c3)c2Cl)cc1 ?
MsrA act: -3; N-glyco inh: 1; MsrA inh: 9.0*; aDG glyco act: 0; MsrA conf: 5.6*

What do the screens show for `O=C(O)CC1S/C(=N/N=C/c2ccc(-c3ccc(Cl)cc3[N+](=O)[O-])o2)NC1=O` (configuration not stated)?
MsrA act: -4; Vif imaging: -7; N-glyco inh: 4; MsrA inh: 4.9*; aDG glyco act: 0; MsrA conf: 5.8*

Results for CC(C)(C)C(=O)Nc1ccc(F)cc1[N+](=O)[O-] ?
MsrA act: -3; Vif imaging: -12; N-glyco inh: 2; MsrA inh: 6.3*; UCH37 inh: 5; aDG glyco act: 0; MsrA conf: 7.5*

Results for Nc1ccc(C(=O)CC(=O)Nc2ccc(Cl)cc2)cc1 ?
MsrA act: 0; Vif imaging: -4; N-glyco inh: 0; MsrA inh: 5.0*; UCH37 inh: 3; aDG glyco act: 0; MsrA conf: 1

Results for CC(Oc1ccc2cc(-c3ccccc3)c(=O)oc2c1)C(=O)NCC1CCC(C(=O)O)CC1 (configuration not stated) ?
MsrA act: -10; Vif imaging: 2; N-glyco inh: -1; MsrA inh: 6.3*; UCH37 inh: inactive; aDG glyco act: 0; MsrA conf: 4

Results for COc1cccc(/C=N/Nc2ncnc(Cl)c2N)c1O ?
MsrA act: -7; Vif imaging: 11; N-glyco inh: -12; MsrA inh: 5.7*; aDG glyco act: 1; MsrA conf: 5.2*

Results for CCOC(=O)C(=CNc1cccc(N)n1)C(=O)OCC ?
MsrA act: -4; Vif imaging: -6; N-glyco inh: 0; MsrA inh: 6.5*; UCH37 inh: -16; aDG glyco act: 0; MsrA conf: 4.8*

Results for O=C(O)c1cccc(N/N=C/c2cn(-c3ccccc3)nc2-c2cccs2)c1 ?
MsrA act: -3; Vif imaging: -4; N-glyco inh: -7; MsrA inh: 13*; aDG glyco act: 0; MsrA conf: 7.3*

Results for Cc1ccc(C=Nn2c(-c3ccccc3)n[nH]c2=S)cc1 ?
UCH37 inh: 1

How did Cc1ccc(C2=N/C(=C/N3CCOCC3)C(=O)O2)cc1 do in these assays?
MsrA act: -5; Vif imaging: 7; N-glyco inh: -1; MsrA inh: 6.5*; UCH37 inh: 20*; aDG glyco act: 0; MsrA conf: 7.6*

How did O=C(Cc1cccc([N+](=O)[O-])c1)Nc1cccc(C(=O)N2CCOCC2)c1 do in these assays?
MsrA act: -1; Vif imaging: -1; N-glyco inh: 0; MsrA inh: 0; UCH37 inh: -1; aDG glyco act: 0

How did COCc1cc(/C=N\NC(=O)Cc2ccc(Cl)cc2)ccc1OC do in these assays?
MsrA act: -2; Vif imaging: -19; N-glyco inh: 1; MsrA inh: 1; aDG glyco act: 0

What do the screens show for `CCOc1cc(S(=O)(=O)N(CC)CC)c(OCC)cc1-n1cnnn1`?
MsrA act: -8; N-glyco inh: -1; MsrA inh: 25*; UCH37 inh: -59; aDG glyco act: 0; MsrA conf: 23*
